From ChEMBL document CHEMBL4043127, “ATP-competitive, marine derived natural products that target the DEAD box helicase, eIF4A” (Bioorg Med Chem Lett, 2017)
Activity calls are given as the source filed them. No cut-off for these calls is given here.

Assays:
[1] = molecular target: Eukaryotic initiation factor 4A-I (Homo sapiens) (UniProt P60842); assay: Inhibition of eIF4A (unknown origin) expressed in Escherichia coli BL21(DE3) at 100 uM preincubated for 10 mins followed by ATP and fluorescently-labeled RNA addition measured after 10 mins by real-time fluorescence assay
Eukaryotic initiation factor 4A-I (Homo sapiens), sequence (P60842 whole entry): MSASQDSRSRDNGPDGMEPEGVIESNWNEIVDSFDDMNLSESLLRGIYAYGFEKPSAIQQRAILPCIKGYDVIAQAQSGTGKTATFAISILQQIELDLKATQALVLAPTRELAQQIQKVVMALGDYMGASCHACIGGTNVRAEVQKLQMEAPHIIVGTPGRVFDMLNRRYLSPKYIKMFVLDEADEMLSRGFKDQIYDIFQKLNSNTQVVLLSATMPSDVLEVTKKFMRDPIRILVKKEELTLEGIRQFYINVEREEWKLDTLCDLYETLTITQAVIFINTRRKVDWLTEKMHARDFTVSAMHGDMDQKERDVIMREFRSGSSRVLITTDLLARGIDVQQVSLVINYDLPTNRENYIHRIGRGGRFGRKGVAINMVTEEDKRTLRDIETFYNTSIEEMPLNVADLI
Method in brief: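 Recombinant eIF4A from E. coli BL21(DE3), Talon-purified, at 500 nM in pH 6.0 MES-KOH buffer (10 mM K acetate, 2.5 mM MgCl2, 1% glycerol, 1 mM DTT). Preincubated with 100 µM compound (2% DMSO final) for 10 min at 22°C. Started with 50 nM labeled RNA plus 1 mM ATP, then real-time fluorescence read for 10 min at 25°C. Percent inhibition from slopes versus DMSO and water (no-ATP) controls.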

[2] = molecular target: Heat shock 70 kDa protein 1A (Homo sapiens, UniProt P0DMV8); assay: Inhibition of HSPA1A (unknown origin) expressed in Escherichia coli BL21(DE3) preincubated for 10 mins followed by ATP addition by malachite green dye-based assay
Heat shock 70 kDa protein 1A, sequence (P0DMV8 whole entry): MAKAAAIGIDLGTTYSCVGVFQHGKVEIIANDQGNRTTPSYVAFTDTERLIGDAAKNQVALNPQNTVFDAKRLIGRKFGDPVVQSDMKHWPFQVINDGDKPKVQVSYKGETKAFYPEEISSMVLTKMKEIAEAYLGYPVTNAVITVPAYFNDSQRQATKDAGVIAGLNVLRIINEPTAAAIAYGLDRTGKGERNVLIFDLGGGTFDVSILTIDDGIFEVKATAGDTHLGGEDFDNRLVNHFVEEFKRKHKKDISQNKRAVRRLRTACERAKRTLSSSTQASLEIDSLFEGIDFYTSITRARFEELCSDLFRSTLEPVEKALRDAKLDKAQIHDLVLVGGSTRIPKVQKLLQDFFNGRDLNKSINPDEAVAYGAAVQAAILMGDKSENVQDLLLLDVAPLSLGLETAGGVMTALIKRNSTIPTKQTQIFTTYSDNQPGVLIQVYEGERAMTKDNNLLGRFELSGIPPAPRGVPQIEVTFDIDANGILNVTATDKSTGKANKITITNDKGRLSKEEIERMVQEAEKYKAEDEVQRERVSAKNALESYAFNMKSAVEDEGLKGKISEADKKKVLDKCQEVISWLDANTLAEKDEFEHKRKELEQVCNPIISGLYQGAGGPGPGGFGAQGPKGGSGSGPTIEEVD
Method in brief: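 His-tagged HSPA1A, induced at 16°C, used at 1,000 nM in 50 mM Tris-HCl pH 7.4, 150 mM KCl, 10 mM MgCl2. Compounds 100 to 0.0457 µM, 2% DMSO final, 10 min preincubation at 37°C. Reaction started with 200 µM ATP at 37°C, phosphate detected by malachite green OD660. IC50 by semi-log fit of normalized inhibition.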

[3] = molecular target: ATP-dependent RNA helicase DDX3X (Homo sapiens, UniProt O00571); assay: Inhibition of DDX3 (unknown origin) preincubated for 10 mins followed by ATP addition by malachite green dye-based assay
ATP-dependent RNA helicase DDX3X, sequence (O00571 whole entry): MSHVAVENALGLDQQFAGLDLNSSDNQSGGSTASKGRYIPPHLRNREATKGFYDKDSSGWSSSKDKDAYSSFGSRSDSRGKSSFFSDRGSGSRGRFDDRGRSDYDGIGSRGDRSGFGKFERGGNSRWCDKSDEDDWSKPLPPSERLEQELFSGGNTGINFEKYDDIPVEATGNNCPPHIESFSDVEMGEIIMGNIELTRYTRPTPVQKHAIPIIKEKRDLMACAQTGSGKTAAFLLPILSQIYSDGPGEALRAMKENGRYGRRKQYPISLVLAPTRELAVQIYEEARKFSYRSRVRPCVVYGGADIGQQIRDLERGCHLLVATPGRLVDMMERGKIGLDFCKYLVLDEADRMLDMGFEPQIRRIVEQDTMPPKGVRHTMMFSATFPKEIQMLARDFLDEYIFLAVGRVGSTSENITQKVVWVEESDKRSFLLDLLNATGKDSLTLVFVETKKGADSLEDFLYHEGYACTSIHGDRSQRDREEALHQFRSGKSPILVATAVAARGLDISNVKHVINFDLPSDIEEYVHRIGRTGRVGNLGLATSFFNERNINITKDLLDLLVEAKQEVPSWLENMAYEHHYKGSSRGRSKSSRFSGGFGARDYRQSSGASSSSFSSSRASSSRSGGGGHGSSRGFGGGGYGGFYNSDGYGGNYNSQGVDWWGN
Method in brief: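 Compounds 100 to 0.0457 µM, 2% DMSO final, 10 min at 37°C. Initiated with 250 µM ATP at 37°C. Released phosphate detected with malachite green at OD660. IC50 fitted from normalized percent inhibition on a semi-log plot.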

[4] = molecular target: Transitional endoplasmic reticulum ATPase (Homo sapiens, UniProt P55072); assay: Inhibition of p97 (unknown origin) expressed in Escherichia coli BL21(DE3) preincubated for 10 mins followed by ATP addition measured after 60 mins by malachite green dye-based assay
Transitional endoplasmic reticulum ATPase, sequence (P55072 whole entry): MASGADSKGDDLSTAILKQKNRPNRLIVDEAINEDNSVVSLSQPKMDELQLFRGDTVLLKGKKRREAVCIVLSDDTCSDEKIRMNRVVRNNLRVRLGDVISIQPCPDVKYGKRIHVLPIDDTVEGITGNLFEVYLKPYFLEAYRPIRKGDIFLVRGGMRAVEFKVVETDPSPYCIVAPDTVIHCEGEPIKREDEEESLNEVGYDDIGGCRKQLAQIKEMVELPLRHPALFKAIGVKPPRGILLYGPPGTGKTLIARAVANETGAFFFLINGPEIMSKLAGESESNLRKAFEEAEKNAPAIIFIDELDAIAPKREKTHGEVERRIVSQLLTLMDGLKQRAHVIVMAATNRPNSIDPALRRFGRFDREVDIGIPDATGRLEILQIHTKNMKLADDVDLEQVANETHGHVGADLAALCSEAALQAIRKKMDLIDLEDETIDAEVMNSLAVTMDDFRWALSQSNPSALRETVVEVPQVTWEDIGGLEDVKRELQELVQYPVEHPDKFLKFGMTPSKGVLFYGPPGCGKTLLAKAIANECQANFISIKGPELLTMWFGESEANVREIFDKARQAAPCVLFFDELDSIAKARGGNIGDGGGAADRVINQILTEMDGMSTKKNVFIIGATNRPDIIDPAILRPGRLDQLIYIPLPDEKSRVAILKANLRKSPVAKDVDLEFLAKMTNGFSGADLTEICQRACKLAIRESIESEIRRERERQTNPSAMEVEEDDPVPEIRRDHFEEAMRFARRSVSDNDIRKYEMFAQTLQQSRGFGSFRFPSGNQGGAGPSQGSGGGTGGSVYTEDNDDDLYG
Method in brief: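 Compound series 100 to 0.0457 µM, 2% DMSO final, 10 min at 37°C. Started with 200 µM ATP, incubated 60 min at 37°C, then malachite green OD660 read. IC50 from semi-log fit of normalized % inhibition.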

[5] = molecular target: Eukaryotic initiation factor 4A-I (Homo sapiens) (UniProt P60842); assay: Inhibition of eIF4A1 (unknown origin) expressed in Escherichia coli BL21(DE3) at 0.01 to 100 uM using Poly(U) RNA as substrate preincubated for 10 mins followed by substrate addition measured after 60 mins by malachite green dye-based assay
Method in brief: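 Compound dilutions 100 to 0.0457 µM, 2% DMSO final, 10 min at 37°C. ATP added and reaction run 60 min at 37°C, then malachite green OD660 read. DMSO 2% and 20 mM EDTA served as controls. IC50 from semi-log fit.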

[6] = molecular target: ATP-dependent RNA helicase DDX39A (Homo sapiens, UniProt O00148); assay: Inhibition of DDX39A (unknown origin) expressed in Escherichia coli BL21(Rosetta 2) preincubated for 10 mins followed by ATP addition measured after 60 mins by malachite green dye-based assay
ATP-dependent RNA helicase DDX39A, sequence (O00148 whole entry): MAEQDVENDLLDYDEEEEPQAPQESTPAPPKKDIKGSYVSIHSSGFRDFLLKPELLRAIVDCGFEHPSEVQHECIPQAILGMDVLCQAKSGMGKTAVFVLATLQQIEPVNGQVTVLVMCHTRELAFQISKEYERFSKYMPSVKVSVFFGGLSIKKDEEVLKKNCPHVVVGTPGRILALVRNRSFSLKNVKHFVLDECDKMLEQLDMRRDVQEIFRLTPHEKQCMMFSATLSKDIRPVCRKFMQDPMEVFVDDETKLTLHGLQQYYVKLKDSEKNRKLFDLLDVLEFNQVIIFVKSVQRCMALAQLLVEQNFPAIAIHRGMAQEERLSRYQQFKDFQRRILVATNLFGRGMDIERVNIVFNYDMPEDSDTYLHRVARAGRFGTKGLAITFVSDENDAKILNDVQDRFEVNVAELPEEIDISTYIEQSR
Method in brief: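 His-tagged DDX39A at 500 nM in MES-KOH pH 6.0 buffer (10 mM KOAc, 2.5 mM MgCl2, 1% glycerol, 1 mM DTT). Eight-point 3-fold series 100 to 0.0457 µM, 2% DMSO final, 10 min preincubation at 37°C. Started with 250 µM ATP, 60 min at 37°C, then malachite green read at OD660. EDTA 20 mM served as positive control. IC50 by semi-log fit of normalized inhibition.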

[7] = molecular target: Eukaryotic initiation factor 4A-I (Homo sapiens) (UniProt P60842)
[8] = molecular target: Probable ATP-dependent RNA helicase DDX17 (Homo sapiens, UniProt Q92841); assay: Inhibition of DDX17 (unknown origin) expressed in Escherichia coli BL21(DE3) preincubated for 10 mins followed by ATP addition measured after 120 mins by malachite green dye-based assay
Probable ATP-dependent RNA helicase DDX17, sequence (Q92841 whole entry): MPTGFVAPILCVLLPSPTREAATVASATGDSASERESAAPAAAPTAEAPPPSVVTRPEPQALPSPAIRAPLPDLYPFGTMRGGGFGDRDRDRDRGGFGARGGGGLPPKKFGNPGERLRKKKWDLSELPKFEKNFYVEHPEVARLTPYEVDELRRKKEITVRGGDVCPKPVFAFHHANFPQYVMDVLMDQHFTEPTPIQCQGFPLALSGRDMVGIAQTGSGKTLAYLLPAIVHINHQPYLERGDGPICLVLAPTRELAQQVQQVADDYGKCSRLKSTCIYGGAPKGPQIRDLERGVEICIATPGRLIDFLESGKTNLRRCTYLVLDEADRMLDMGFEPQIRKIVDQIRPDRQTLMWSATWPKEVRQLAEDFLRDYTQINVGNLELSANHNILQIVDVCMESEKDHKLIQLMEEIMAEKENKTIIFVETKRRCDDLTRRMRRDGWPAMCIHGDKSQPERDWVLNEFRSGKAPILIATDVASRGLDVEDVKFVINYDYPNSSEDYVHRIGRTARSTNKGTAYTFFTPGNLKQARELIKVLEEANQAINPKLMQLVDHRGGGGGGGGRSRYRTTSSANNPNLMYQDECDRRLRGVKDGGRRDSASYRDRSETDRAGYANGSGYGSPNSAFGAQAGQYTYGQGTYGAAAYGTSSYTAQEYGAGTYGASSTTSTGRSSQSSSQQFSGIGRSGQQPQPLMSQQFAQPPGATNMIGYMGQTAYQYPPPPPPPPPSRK
Method in brief: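 Compound gradient 100 to 0.0457 µM (3-fold), final DMSO 2%, 10 min at 37°C. Reaction started with 250 µM ATP at 37°C, phosphate read by malachite green OD660 at 120 min. IC50 from normalized % inhibition versus log concentration.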

[9] = molecular target: Eukaryotic initiation factor 4A-I (Homo sapiens) (UniProt P60842); assay: Inhibition of eIF4A (unknown origin) expressed in Escherichia coli BL21(DE3) at 100 uM preincubated for 10 mins followed by ATP and fluorescently-labeled RNA addition measured after 10 mins by real-time fluorescence assay relative to control
Method in brief: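 Real-time fluorescence helicase assay. eIF4A at 500 nM in MES-KOH pH 6.0 buffer, preincubated 10 min at 22°C with compound at 100 µM, 2% DMSO final. Started with 50 nM labeled RNA plus 1 mM ATP, or water as control, and read for 10 min at 25°C. % inhibition = 100 − ((A−B)/(C−B)×100), using the slopes of compound (A), water (B) and DMSO (C) traces.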

With `C[C@H]1C[C@@]2(O[C@H]3C[C@H]4[C@@H]5CC[C@H]6C[C@H](O)CC[C@]6(C)[C@H]5[C@@H](O)C[C@]4(C)[C@H]3[C@@]2(C)O)OC1(C)C` the inhibition [1] was “Active”.
In the case of `CC(C)=C[C@@H]1C[C@H](C)c2c(O)cc(C)c3c2C1=C(C)C(=O)C3=O` [ELISABATIN A], the IC50 [2] is reported as greater than 100 µM, the IC50 [3] is reported as greater than 100 µM and the IC50 [4] is reported as greater than 100 µM. For the same compound, the inhibition [5] was “Active”, the IC50 [6] was greater than 100 µM and the Kis [7] was 55 µM. The IC50 [8] was greater than 100 µM and the inhibition [9] was 34%.
With `C=C1CC[C@@](C)(c2cc(Br)c(C)cc2O)[C@H]1C` the IC50 [2] was greater than 100 µM, the IC50 [3] was greater than 100 µM and the IC50 [4] was greater than 100 µM. For the same compound, the inhibition [5] was “Active”, the IC50 [6] was greater than 100 µM and the Kis [7] was 3.86 µM. For the same compound, the inhibition [1] was “Active” and the IC50 [8] was greater than 100 µM.
